Jurkat tox 60K = reduces viability or proliferation of Jurkat cells; Jurkat E6.1 viability, ATP luminescence, 48 h; inhibition, % at 4 µM; actives 1.2% (n = 56,000); AID 463;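 active means inhibition above the mean inhibition of all tested compounds plus 3 SD, cut at about 28% in these data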
Lung fibro prol = blocks proliferation of human lung fibroblasts; LL 47 human lung fibroblast viability, ATP luminescence; stronger effect = lower value; viability, % at 10 µM; actives 1.1% (n = 85,000);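 active means viability at or below 50% in the single dose screen; inactive means viability above 50%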;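 further: compound exposure lasted 72 h before the ATP readout; 100% = median luminescence of untreated cell-only wells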
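Material: human LL 47 lung fibroblast cells; quantity: 1,150 cells/well; medium: IMEM plus 15% FBS; doses: 0.1% DMSO in all compound wells; timing: overnight attachment after seeding, then 72 h compound exposure at 37 °C; detection: CellTiter-Glo luminescence; measure: % viability of median cell-only signal; controls: cell-only wells, no compound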
H69AR growth 86K = growth inhibitors of human H69AR lung tumor cells; H69AR lung tumor viability, ATP luminescence, 72 h; stronger effect = lower value; viability, % at 10 µM; actives 6% (n = 85,000);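 active means viability at or below 40%; inactive means viability above 40%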;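 further: multidrug resistant small cell line overexpressing MRP-1 efflux transporter; 100% = mean luminescence of untreated control wells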
HUVEC prolif 384 = human endothelial cell proliferation inhibition; HUVEC proliferation, CellTiter-Glo luminescence, 72 h; stronger effect = lower value; viability, % at 10 µM (by protocol); actives 1.1% (n = 86,000);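 active means viability at or below 30%; inactive means viability above 30%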;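 further: 100% = median luminescence of DMSO-only cell control wells on each plate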
The depositor's hits bear a star. Rows were chosen to be rich in hits. Some 6.6% of all compounds tested hit in one or more screens of this group.

COc1cc(/C=c2\s/c(=C(/C#N)C(=O)N3CCCC3)n(-c3ccccc3)c2=O)ccc1O was read as Jurkat tox 60K -1, Lung fibro prol 77, H69AR growth 86K 10* and HUVEC prolif 384 12*.
`CCSC1(SCC)N=C(N)C2(C#N)C(c3ccccc3)NC3=C(CCC3)C12C#N` (centres undefined) gave Jurkat tox 60K -8, Lung fibro prol 97, H69AR growth 86K 78 and HUVEC prolif 384 97.
`COC(=O)/C(=C\Nc1ccccc1N)c1ncc(C(F)(F)F)cc1Cl` gave Lung fibro prol 96, H69AR growth 86K 85 and HUVEC prolif 384 99.
For CCOC(=O)c1[nH]c(C)c(C(=O)Nc2ccc(C)cc2C)c1C the results were Jurkat tox 60K 93*, Lung fibro prol 64, H69AR growth 86K 38* and HUVEC prolif 384 67.
`COc1ccc(C(CC(=O)O)NC(=O)Cc2ccccc2)cc1OC` (centres undefined) gave Lung fibro prol 108, H69AR growth 86K 108 and HUVEC prolif 384 117.
COc1ccccc1OCc1nnc(SCC(=O)Nc2ccc(C)cc2)n1C was read as Jurkat tox 60K -4, Lung fibro prol 111, H69AR growth 86K 92 and HUVEC prolif 384 97.
Cc1c(C(=O)O)[nH]c2c1C(=O)CC(c1ccccc1)C2 (centres undefined) was read as Lung fibro prol 95, H69AR growth 86K 101 and HUVEC prolif 384 95.
`Cc1ccc2nc(SCC(=O)Nc3ccccc3N3CCOCC3)c(C#N)cc2c1` gave Lung fibro prol 95, H69AR growth 86K 24* and HUVEC prolif 384 44.
Screening CCN(CC)S(=O)(=O)c1ccc2oc(C(=O)NCC3COc4ccccc4O3)c(C)c2c1 (centres undefined) returned Lung fibro prol 93, H69AR growth 86K 32* and HUVEC prolif 384 84.
Screening COc1ccccc1/C=c1\sc2nc(-c3ccco3)nn2c1=O returned Jurkat tox 60K 5, Lung fibro prol 97, H69AR growth 86K 36* and HUVEC prolif 384 97.
Screening CCCCCOC(=O)c1[nH]c2c(c1C)C(=O)C(C(=O)OC)C(C)C2 (centres undefined) returned Lung fibro prol 91, H69AR growth 86K 75 and HUVEC prolif 384 96.
O=C(Cn1cccc1)NCc1cccs1 was read as Jurkat tox 60K -2, Lung fibro prol 98, H69AR growth 86K 95 and HUVEC prolif 384 99.
CC(C)(C)n1nnnc1C(c1cccnc1)N1CCN(c2cccc(C(F)(F)F)c2)CC1 (centres undefined) was read as Lung fibro prol 96, H69AR growth 86K 87 and HUVEC prolif 384 112.
For CC1CN(S(=O)(=O)c2cccc(C(=O)OCC(=O)Nc3ccc4c(c3)OCO4)c2)CC(C)O1 (centres undefined) the results were Jurkat tox 60K -1, Lung fibro prol 99, H69AR growth 86K 1.0* and HUVEC prolif 384 85.
`CCN(CC)S(=O)(=O)c1cccc(-c2nnc(SCCCC(=O)c3ccccc3)o2)c1` gave Jurkat tox 60K 10, Lung fibro prol 105, H69AR growth 86K 32* and HUVEC prolif 384 85.
CC1(C)Cc2c(c(N3CCOCC3)nc3snc(NC(=O)c4ccccc4)c23)CO1 was read as Lung fibro prol 94, H69AR growth 86K 37* and HUVEC prolif 384 110.
COc1cc(/C=N/N=C(/N)c2nonc2N)cc(Br)c1OCc1cccc(C)c1 was read as Lung fibro prol 81, H69AR growth 86K 74 and HUVEC prolif 384 30*.
COc1cc(-c2nnc(COc3ccc4cc(Br)ccc4c3)o2)cc(OC)c1OC was read as Jurkat tox 60K -9, H69AR growth 86K 24* and HUVEC prolif 384 46.
CN(C)S(=O)(=O)c1ccc(NC(=O)c2c(F)cccc2Cl)cc1 was read as Lung fibro prol 101, H69AR growth 86K 84 and HUVEC prolif 384 104.
Screening O=C1c2[nH]nc(-c3ccccc3O)c2C(c2ccccc2F)N1Cc1ccco1 (centres undefined) returned Jurkat tox 60K 18, Lung fibro prol 77, H69AR growth 86K 4.5* and HUVEC prolif 384 53.
Screening CCn1c(SCC(=O)NC2CCCCC2)nc2c(c1=O)SC(C)C2 (centres undefined) returned Jurkat tox 60K 0, Lung fibro prol 94, H69AR growth 86K 39* and HUVEC prolif 384 90.
`CCOC(=O)c1[nH]c2ccc(OC)cc2c1NC(=O)C(C)N1CCC2(CC1)OCCO2` (centres undefined) gave Jurkat tox 60K 0, Lung fibro prol 96, H69AR growth 86K 80 and HUVEC prolif 384 90.
`COc1ccc(C2CC(=O)c3c([nH]c(C(=O)OC(C)C)c3C)C2)cc1OC` (centres undefined) gave Lung fibro prol 100, H69AR growth 86K 92 and HUVEC prolif 384 97.

Source: PubChem
